Assay [1] has as its target Activin receptor type-1-like (Homo sapiens) (UniProt P37023). The assay is described as follows: Inhibition of human recombinant ALK1 at 40 nM related to control ULK1. In a few lines:
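Radiometric activity assays in a panel of 327 human recombinant kinases, each run in duplicate at one inhibitor concentration. Activity remaining is expressed as percent of vehicle control, and percent inhibition is calculated as 100% minus percent activity remaining.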

The target of assay [2] is T1, Dual specificity tyrosine-phosphorylation-regulated kinase 2 (Homo sapiens) (UniProt Q92630).
T1 sequence (whole entry): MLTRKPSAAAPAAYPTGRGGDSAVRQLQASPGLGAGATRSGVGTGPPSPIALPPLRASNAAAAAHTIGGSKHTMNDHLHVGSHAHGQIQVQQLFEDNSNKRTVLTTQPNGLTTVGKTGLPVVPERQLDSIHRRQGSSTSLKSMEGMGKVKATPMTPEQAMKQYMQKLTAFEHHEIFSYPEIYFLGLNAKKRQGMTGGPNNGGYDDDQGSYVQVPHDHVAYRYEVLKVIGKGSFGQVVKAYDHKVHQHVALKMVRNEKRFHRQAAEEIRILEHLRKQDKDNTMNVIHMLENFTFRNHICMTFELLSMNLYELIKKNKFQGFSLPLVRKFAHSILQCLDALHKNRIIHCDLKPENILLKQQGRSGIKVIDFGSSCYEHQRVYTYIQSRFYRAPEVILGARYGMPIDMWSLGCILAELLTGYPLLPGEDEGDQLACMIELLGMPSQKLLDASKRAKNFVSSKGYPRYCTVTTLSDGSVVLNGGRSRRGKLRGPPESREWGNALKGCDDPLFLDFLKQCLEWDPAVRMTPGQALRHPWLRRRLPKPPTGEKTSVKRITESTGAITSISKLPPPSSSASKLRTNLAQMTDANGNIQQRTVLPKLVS
The experiment in a line: Inhibition of human recombinant DYRK2 at 40 nM related to control ULK1.

Assay [3] deals with Aurora kinase B (Homo sapiens) (UniProt Q96GD4). The experiment in a line: Inhibition of human recombinant AurB at 15 nM in presence of ATP by radiometric assay relative to control. Put shortly:
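Part of a radiometric in vitro activity panel of 327 recombinant human kinases. Each kinase was tested in duplicate at one inhibitor concentration. Activity remaining was expressed as a percentage of the vehicle control, and percent inhibition was taken as 100 minus that value.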

The target in assay [4] is T2, Serine/threonine-protein kinase STK11 (Homo sapiens) (UniProt Q15831).
T2 sequence (whole entry): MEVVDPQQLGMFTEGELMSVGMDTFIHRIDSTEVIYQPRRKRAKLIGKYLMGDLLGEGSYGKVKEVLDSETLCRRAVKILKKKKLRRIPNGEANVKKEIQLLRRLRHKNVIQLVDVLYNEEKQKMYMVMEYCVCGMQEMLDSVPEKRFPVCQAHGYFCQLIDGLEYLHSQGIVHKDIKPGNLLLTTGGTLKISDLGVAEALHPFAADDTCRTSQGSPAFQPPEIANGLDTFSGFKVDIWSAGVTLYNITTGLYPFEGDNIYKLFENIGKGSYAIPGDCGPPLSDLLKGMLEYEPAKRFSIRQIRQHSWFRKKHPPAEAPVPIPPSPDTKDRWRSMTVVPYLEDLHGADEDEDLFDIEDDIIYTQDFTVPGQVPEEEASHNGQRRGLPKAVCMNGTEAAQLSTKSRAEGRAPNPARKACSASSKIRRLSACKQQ
The experiment in a line: Inhibition of human recombinant LKB1 at 15 nM related to control ULK1.

Assay [5] concerns the target T3, Serine/threonine-protein kinase Sgk2 (Homo sapiens) (UniProt Q9HBY8).
T3 sequence (whole entry): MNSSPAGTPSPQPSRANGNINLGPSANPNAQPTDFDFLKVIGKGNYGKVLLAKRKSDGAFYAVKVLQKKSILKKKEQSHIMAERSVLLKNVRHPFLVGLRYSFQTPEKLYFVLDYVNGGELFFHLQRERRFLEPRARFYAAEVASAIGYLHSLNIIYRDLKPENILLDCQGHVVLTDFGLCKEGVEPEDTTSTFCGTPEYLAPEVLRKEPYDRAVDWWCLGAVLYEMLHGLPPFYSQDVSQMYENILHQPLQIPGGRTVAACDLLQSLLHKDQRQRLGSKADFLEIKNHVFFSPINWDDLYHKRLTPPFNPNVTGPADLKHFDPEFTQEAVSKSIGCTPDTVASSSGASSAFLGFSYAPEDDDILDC
The experiment in a line: Inhibition of human recombinant SGK2 at 15 nM related to control ULK1.

Assay [6] concerns the target T4, Serine/threonine-protein kinase TBK1 (Homo sapiens) (UniProt Q9UHD2).
T4 sequence (whole entry): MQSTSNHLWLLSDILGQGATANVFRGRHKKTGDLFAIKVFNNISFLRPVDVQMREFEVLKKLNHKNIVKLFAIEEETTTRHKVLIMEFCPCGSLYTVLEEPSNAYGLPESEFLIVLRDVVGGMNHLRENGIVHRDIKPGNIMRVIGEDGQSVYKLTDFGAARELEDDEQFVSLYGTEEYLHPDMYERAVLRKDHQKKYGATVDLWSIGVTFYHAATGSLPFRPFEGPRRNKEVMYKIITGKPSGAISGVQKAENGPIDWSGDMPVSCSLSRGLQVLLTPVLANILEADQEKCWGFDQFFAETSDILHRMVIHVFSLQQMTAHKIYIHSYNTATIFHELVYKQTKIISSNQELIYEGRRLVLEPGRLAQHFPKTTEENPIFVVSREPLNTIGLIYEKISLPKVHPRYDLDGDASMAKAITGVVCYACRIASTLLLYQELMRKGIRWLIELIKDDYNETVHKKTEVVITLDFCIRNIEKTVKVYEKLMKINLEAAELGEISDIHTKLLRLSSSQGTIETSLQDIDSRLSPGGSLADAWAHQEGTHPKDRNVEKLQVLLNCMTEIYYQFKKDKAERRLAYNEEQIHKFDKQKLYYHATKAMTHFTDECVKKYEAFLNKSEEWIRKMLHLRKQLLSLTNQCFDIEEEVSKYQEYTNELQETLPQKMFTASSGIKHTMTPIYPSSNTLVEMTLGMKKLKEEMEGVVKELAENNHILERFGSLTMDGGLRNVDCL
The assay is described as follows: Inhibition of human recombinant TBK1 at 15 nM related to control ULK1.

The term inhibition denotes the relative decrease from the control value, in per cent.

Chain of Aurora kinase B (Homo sapiens) (Q96GD4 whole entry): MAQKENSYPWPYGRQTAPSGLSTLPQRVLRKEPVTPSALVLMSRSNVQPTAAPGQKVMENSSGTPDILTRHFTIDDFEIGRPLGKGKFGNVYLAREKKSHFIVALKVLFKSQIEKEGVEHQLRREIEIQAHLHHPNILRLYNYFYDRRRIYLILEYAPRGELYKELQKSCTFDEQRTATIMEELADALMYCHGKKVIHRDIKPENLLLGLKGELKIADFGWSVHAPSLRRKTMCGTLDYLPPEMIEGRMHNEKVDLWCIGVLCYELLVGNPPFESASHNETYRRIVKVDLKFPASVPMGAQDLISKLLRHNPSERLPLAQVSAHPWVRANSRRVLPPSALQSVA
Chain of Activin receptor type-1-like (Homo sapiens) (P37023 whole entry): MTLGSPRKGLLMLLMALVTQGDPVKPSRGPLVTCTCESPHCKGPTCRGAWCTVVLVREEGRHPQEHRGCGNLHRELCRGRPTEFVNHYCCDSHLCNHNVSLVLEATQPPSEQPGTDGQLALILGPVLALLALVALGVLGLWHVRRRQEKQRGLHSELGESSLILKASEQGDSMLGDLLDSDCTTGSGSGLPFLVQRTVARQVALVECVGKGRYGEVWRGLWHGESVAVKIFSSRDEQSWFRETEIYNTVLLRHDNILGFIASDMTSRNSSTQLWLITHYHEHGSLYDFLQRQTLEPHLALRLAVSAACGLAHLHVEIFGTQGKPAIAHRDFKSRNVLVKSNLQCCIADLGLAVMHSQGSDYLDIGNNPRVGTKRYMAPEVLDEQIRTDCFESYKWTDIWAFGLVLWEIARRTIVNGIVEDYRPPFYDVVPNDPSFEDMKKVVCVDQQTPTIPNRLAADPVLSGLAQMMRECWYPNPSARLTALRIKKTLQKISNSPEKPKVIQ

Consider `O=C(N[C@@H](C1CC1)C(F)(F)F)c1cc(-c2cnn3cc(-c4ccc(F)cc4)cnc23)cs1`, for which the fold change (FC) in assay [1] was 0.01; in assay [2], 0.15.

Regarding `CC(C)[C@H](NC(=O)c1cc(-c2cnn3cc(-c4ccc(OCCN5CCCCC5)cc4)cnc23)cs1)C(F)(F)F`, the inhibition in assay [3] came out at 18%. Also, the fold change (FC) in assay [4] was 0; in assay [5], 0; in assay [6], 0.9.
